Measured values taken from ChEMBL document CHEMBL1138185, “Discovery of protein phosphatase 2C inhibitors by virtual screening” (J Med Chem, 2006).
The source made the active and inactive calls. No cut-off for these calls is given here.

Experiments:
[1] = molecular target: Protein phosphatase 1A (Rattus norvegicus) (UniProt P20650); assay: Inhibition of PP2C alpha at 100 uM
[2] = Inhibition of PP2A
Method in brief: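 Substrate: DARPP-32 pThr34, from rat DARPP-32 expressed in E. coli as a His-tag fusion and phosphorylated by PKA with γ-32P-ATP. Enzyme: PP2A trimer partially purified from rat brain. Duplicate reactions, 10 min at room temperature, stopped with TCA. Supernatant and pellet 32P counted by Cerenkov.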

[3] = Inhibition of PP1
Method in brief: (§1)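 PP1 catalytic fragment acting on 32P-labeled phosphorylase a, which was made from rabbit muscle phosphorylase b with phosphorylase kinase. Duplicate reactions were started with substrate, run 10 min at room temperature and stopped with TCA. Released 32P measured by Cerenkov counting.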

[4] = molecular target: Calcineurin PP2B (Rattus norvegicus); assay: Inhibition of PP2B
[5] = Inhibition of PP1 at 100 uM
Method in brief: as §1

[6] = molecular target: Protein phosphatase 1A (Rattus norvegicus) (UniProt P20650); assay: Inhibition of PP2C alpha

Chain of Protein phosphatase 1A (Rattus norvegicus) (P20650 whole entry, looked up): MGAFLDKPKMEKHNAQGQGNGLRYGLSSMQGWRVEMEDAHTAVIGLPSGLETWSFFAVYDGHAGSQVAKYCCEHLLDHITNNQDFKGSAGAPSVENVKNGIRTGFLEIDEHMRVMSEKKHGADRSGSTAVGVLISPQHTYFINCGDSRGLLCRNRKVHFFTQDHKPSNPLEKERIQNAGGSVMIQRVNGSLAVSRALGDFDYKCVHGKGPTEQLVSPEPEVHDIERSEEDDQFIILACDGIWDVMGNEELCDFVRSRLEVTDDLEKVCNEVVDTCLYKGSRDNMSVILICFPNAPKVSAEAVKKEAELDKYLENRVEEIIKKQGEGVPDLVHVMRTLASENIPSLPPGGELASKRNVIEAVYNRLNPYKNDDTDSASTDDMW

SMILES	inhibition [1] [%]	Activity [2]	other results
CC(C)CC(N)C(=O)Nc1ccc2ccccc2c1 (configuration not stated)	> 30	–	–
CCCCCCCCCCCC1N=C(N)N=C(N)N1c1cccc(Br)c1 (configuration not stated)	–	Active	–
CC1(C)N=C(N)N=C(N)N1c1ccc(CCCCc2ccccc2)cc1	–	–	IC50 [2]: 50 µM; IC50 [3]: 50 µM; IC50 [4]: 50 µM
CC1Oc2cc3c(-c4c(O)cc(O)c5c(O)c6c(cc45)OC(C)C(C)C6=O)c(O)cc(O)c3c(O)c2C(=O)C1C (configuration not stated)	–	Active	–
Ic1ccc2c(c1)N(c1ccccc1)c1cc(Nc3ccc4nc5ccc(I)cc5[n+](-c5ccccc5)c4c3)ccc1N2	> 50	–	–
Cc1cc(N)c2cc(NC(=O)Nc3ccc4nc(C)cc(N)c4c3)ccc2n1	> 30	Active	Activity [5]: Active
C/N=C(N)/N=C(\N)Nc1cc2ccccc2c2ccccc12	> 50	–	IC50 [6]: 20 µM
